Measured values reported in ChEMBL document CHEMBL2062400, “RCAI-84, 91, and 105-108, ureido and thioureido analogs of KRN7000: their synthesis and bioactivity for mouse lymphocytes to produce Th1-biased cytokines” (Bioorg Med Chem, 2012).
The source made the active and inactive calls. The calls are words filed in the database; no cut-off is given here.

How the values were obtained:
Mus musculus [1] = test: Immunostimulatory activity in C57BL/6J mouse assessed as increase in IL4 level at 2 ug, iv by cytometric bead array method; assay type: functional, organism-based
In short: (§1)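 Mice were 8-week C57BL/6J kept under SPF conditions. Glycolipid was dissolved in DMSO (1.0 mg/mL, 80 °C, 30 min), diluted to 200 µg/mL in PBS with 0.5% Tween20, then to 10 µg/mL in PBS. A 200 µL dose (2 µg/mouse) was given iv. Retro-orbital plasma was taken at 3–60 h. IFN-γ was read by ELISA and IL-4 by CBA. Data are mean ± SD of 3 mice, repeated 3 times.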

Mus musculus [2] = test: Immunostimulatory activity in C57BL/6J mouse assessed as increase in IFNgamma level at 2 ug, iv upto 24 hrs by ELISA; assay type: functional, organism-based; in short: as §1
Mus musculus [3] = test: Immunostimulatory activity in C57BL/6J mouse assessed as IFNgamma level at 5 ug, ip at 16 hrs by sandwich ELISA relative to KRN7000; assay type: functional
Mus musculus [4] = test: Immunostimulatory activity in C57BL/6J mouse assessed as IL4 level at 5 ug, ip at 2 hrs by sandwich ELISA relative to KRN7000; assay type: functional
Mus musculus [5] = test: Immunostimulatory activity in C57BL/6J mouse assessed as increase in IL12p70 level at 2 ug, iv from 3 to 12 hrs by cytometric bead array method relative to KRN7000; assay type: functional, organism-based
In short: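 Eight-week SPF C57BL/6J mice received 2 µg glycolipid iv (200 µL of 10 µg/mL in PBS, from a DMSO stock diluted in PBS/0.5% Tween20). Plasma was collected from the retro-orbital plexus with heparinized capillaries at 3, 6, 12, 24, 36, 48 and 60 h. IL-12p70 was quantified by cytometric bead array.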

Mus musculus [6] = test: Immunostimulatory activity in C57BL/6J mouse assessed as IL4 level at 2 ug, iv by cytometric bead array method relative to KRN7000; assay type: functional
Mus musculus [7] = test: Immunostimulatory activity in C57BL/6J mouse assessed as IFNgamma level at 2 ug, iv upto 24 hrs by ELISA relative to KRN7000; assay type: functional

Row | Compound | Activity (Mus musculus [1]) | Activity (Mus musculus [2]) | other results
1 | CCCCCCCCCCCCCCCCNC(=O)N[C@@H](CO[C@H]1O[C@H](CO)[C@H](O)[C@H](O)[C@H]1O)[C@H](O)[C@H](O)CCCCCCCCCCCCCC | Active | Active | 
2 | CCCCCCCCCCCCCCCCCCCCCCCCC(F)(F)C(=O)N[C@@H](CO[C@H]1O[C@H](CO)[C@H](O)[C@H](O)[C@H]1O)[C@H](O)[C@H](O)CCCCCCCCCCCCCC |  |  | Activity (Mus musculus [3]): 50%; Activity (Mus musculus [4]): 100%
3 | CCCCCCCCCCCCCCCCCCCCCCCCCC(=O)N[C@@H](CO[C@H]1C[C@H](COC)[C@H](O)[C@H](O)[C@H]1O)[C@H](O)[C@H](O)CCCCCCCCCCCCCC |  | Active | 
4 | CCCCCCCCCCCCCCCCCCCCCCCCCC(=O)N[C@@H](CO[C@H]1O[C@H](CO)[C@H](O)[C@H](O)[C@H]1O)[C@H](O)[C@H](O)CCCCCCCCCCCCCC | Active |  | 
5 | CCCCCCCCCCCCCCCCCCCCCCCCNC(=O)N[C@@H](CO[C@H]1O[C@H](COC)[C@H](O)[C@H](O)[C@H]1O)[C@H](O)[C@H](O)CCCCCCCCCCCCCC |  | Active | Activity (Mus musculus [5]): Active
6 | CCCCCCCCCCCCCCCCCCCCCCCCCC(=O)N[C@@H](CS[C@H]1O[C@H](CO)[C@H](O)[C@H](O)[C@H]1O)[C@H](O)[C@H](O)CCCCCCCCCCCCCC |  | inactive | 
7 | CCCCCCCCCCCCCC[C@@H](O)[C@@H](O)[C@H](CO[C@H]1O[C@H](CO)[C@H](O)[C@H](O)[C@H]1O)NC(=O)NCCCCCc1ccccc1 | inactive | inactive | 
8 | CCCCCCCCCCCCCCCCCCCCCCCCNC(=O)N[C@@H](CO[C@H]1O[C@H](CO)[C@H](O)[C@H](O)[C@H]1O)[C@H](O)[C@H](O)CCCCCCCCCCCCCC |  | Active | Activity (Mus musculus [5]): Active
9 | CCCCCCCCCCCCCC[C@@H](O)[C@@H](O)[C@H](CO[C@H]1O[C@H](CO)[C@H](O)[C@H](O)[C@H]1O)NC(=O)CCCCCc1ccccc1 |  | inactive | 
10 | CCCCCCCCCCCCCCCCCCCCCCCCCC(=O)N[C@@H](CC[C@H]1O[C@H](CO)[C@H](O)[C@H](O)[C@H]1O)[C@H](O)[C@H](O)CCCCCCCCCCCCCC |  | Active | 
11 | CCCCCCCCCCCCCCCCNC(=S)N[C@@H](CO[C@H]1O[C@H](CO)[C@H](O)[C@H](O)[C@H]1O)[C@H](O)[C@H](O)CCCCCCCCCCCCCC | inactive | inactive | 
12 | CCCCCCCCCCCCCCCCCCCCCCCCCC(=O)N[C@@H](CO[C@H]1C[C@H](CO)[C@H](O)[C@H](O)[C@H]1O)[C@H](O)[C@H](O)CCCCCCCCCCCCCC |  | Active | 
13 | CCCCCCCCCCCCCCCCCC(=O)N[C@@H](CO[C@H]1O[C@H](CO)[C@H](O)[C@H](O)[C@H]1O)[C@H](O)[C@H](O)CCCCCCCCCCCCCC |  |  | Activity (Mus musculus [6]): 40%; Activity (Mus musculus [7]): 10%
14 | CCCCCCCCCCCCCC[C@@H](O)[C@@H](O)[C@H](CO[C@H]1O[C@H](CO)[C@H](O)[C@H](O)[C@H]1O)NC(=O)NCCCCCCCC | Active | Active | 
